The species named for test [1] is Rattus norvegicus. The test is described as follows: Reduction in the amplitude of the nACh-activated current in rat parasympathetic ganglia at 10 uM (n = 3); No effect. In kind it is functional, organism-based. The essentials: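 Perforated-patch whole-cell recording with 240 µg/mL amphotericin B in the pipette (K₂SO₄/KCl/MgSO₄/HEPES, pH 7.2). Bath: NaCl/KCl/CaCl₂/MgCl₂/glucose/HEPES. ACh 500 µM plus atropine 100 nM applied 2 s by piezo. Peptide is present in pipette and perfusate. Current is expressed as % of control, mean ± SEM.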

For test [2], the species on record is Rattus norvegicus. The test is described as follows: Percent Hemolysis observed in rat red blood cells when Treated with 5 mM concentration. In kind it is functional.
The species entered for test [3] is Rattus norvegicus. The test is described as follows: Percent Hemolysis observed in rat red blood cells when Treated with 1 mM concentration. In kind it is functional.
The test system of test [4] is Caco-2. The test is described as follows: Apparent Permeability through Caco-2 cell monolayers (n = 4). In kind it is functional, cell-based. As to conditions: Homo sapiens. The essentials:
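Caco-2 cells seeded on polycarbonate inserts (0.45 µm pore, 6.5 mm) and grown 21 days to differentiate; TEER >400 Ω/cm² before and after. ³H-acetylated peptide or [¹⁴C]mannitol (200 µM) added apically in HBSS/25 mM HEPES pH 7.4, 37 °C, shaken 400 rpm. Receiver chamber swapped at 30, 90, 150 min; scintillation counting. Papp averaged over four replicates.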
For orientation: Caco-2 monolayers are a common model of the intestinal barrier.

The species named for test [5] is Rattus norvegicus. The test is described as follows: Reduction in the amplitude of the nACh-activated current in rat parasympathetic ganglia at a concentration of 22 nM to that of control response (n =4). In kind it is functional. Also on record: scale not given: the % may be the effect or the level left.
Test [6] is filed under the species Rattus norvegicus. The test is described as follows: Reduction in the amplitude of the nACh-activated current in rat parasympathetic ganglia at a concentration of 222 nM to that of control response (n =3). In kind it is functional. Also on record: scale not given: the % may be the effect or the level left.
Test [7] is filed under the species Rattus norvegicus. The test is described as follows: Reduction in the nACh-activated current in rat parasympathetic ganglia at a concentration of 4.5 nM to that of control response (n =3). In kind it is functional. Also on record: scale not given: the % may be the effect or the level left.
For test [8], the species on record is Rattus norvegicus. The test is described as follows: Reduction in the amplitude of the nACh-activated current in rat parasympathetic ganglia. In kind it is functional, organism-based.
For test [9], the species on record is Rattus norvegicus. The test is described as follows: Percent Hemolysis observed in rat red blood cells when Treated with 2 mM concentration. In kind it is functional.
The species entered for test [10] is Rattus norvegicus. The test is described as follows: Reduction in the amplitude of the nACh-activated current in rat parasympathetic ganglia at a concentration of 22 nM to that of control response (n =2). In kind it is functional. Also on record: scale not given: the % may be the effect or the level left.

Where “and” joins values, the source holds several entries; their conditions need not be identical. Equal values may be shown once. Calls of active or inactive are those of the source. The rule behind the calls is not given here.

These results are taken from ChEMBL document CHEMBL1136746 (2003).

`CCCCCCCCCCC1C(=O)[C@H](CC(N)=O)NC(=O)[C@H](CO)NC(=O)[C@@H]2CSSC[C@@H](C(=O)O)NC(=O)[C@H](CC(C)C)NC(=O)[C@H](CC(N)=O)NC(=O)[C@H](CO)NC(=O)[C@H](Cc3c[nH]cn3)NC(=O)[C@H](CCC(=O)O)NC(=O)[C@H](CC(C)C)NC(=O)[C@H](Cc3c[nH]cn3)NC(=O)[C@H](CSSC[C@H](NC(=O)CN)C(=O)N2)NC(=O)[C@H](C(C)C)NC(=O)[C@@H]2CCCN12` (stereo partly specified): the Reduction entry in [1] was “inactive”.
As to `CCCCCCCCCCC(NCC(=O)N[C@H]1CSSC[C@@H]2NC(=O)[C@H](C(C)C)NC(=O)[C@@H]3CCCN3C(=O)[C@H](CC(N)=O)NC(=O)[C@H](CO)NC(=O)[C@H](CSSC[C@@H](C(=O)O)NC(=O)[C@H](CC(C)C)NC(=O)[C@H](CC(N)=O)NC(=O)[C@H](CO)NC(=O)[C@H](Cc3c[nH]cn3)NC(=O)[C@H](CCC(=O)O)NC(=O)[C@H](CC(C)C)NC(=O)[C@H](Cc3c[nH]cn3)NC2=O)NC1=O)C(=O)O` (stereo partly specified), the Hemolysis in [2] was 0.83%; in test [3], 1.04%; in test [9], 0.45%. In addition, the Papp in [4] is 4.97 10e-6 cm s-1. The Control was determined as 57% in test [5], 47% in test [6] and 92% in [7]. This compound also yielded an IC50 in test [8] of 12.8 nM.
Turning to `CC(C)C[C@@H]1NC(=O)[C@H](CC(N)=O)NC(=O)[C@H](CO)NC(=O)[C@H](Cc2c[nH]cn2)NC(=O)[C@H](CCC(=O)O)NC(=O)[C@H](CC(C)C)NC(=O)[C@H](Cc2c[nH]cn2)NC(=O)[C@@H]2CSSC[C@H](NC(=O)CN)C(=O)N[C@@H](CSSC[C@@H](C(=O)O)NC1=O)C(=O)N[C@@H](CO)C(=O)N[C@@H](CC(N)=O)C(=O)N1CCC[C@H]1C(=O)N[C@@H](C(C)C)C(=O)N2`, the values for the Hemolysis in test [2], in test [3] and in [9] were 1.35%, 0.53% and 0.83%, respectively. Besides, the Control in test [10] was 57% and 41%; in test [7], 90%. Also, the Papp in test [4] is 20.5 10e-6 cm s-1. Also, inhibition in test [8] was half-maximal at 10 nM (IC50).

For orientation: Papp means a coefficient for how fast a substance crosses the barrier. The IC50 is the midpoint of a concentration-inhibition curve.
